The text below walks through data of ChEMBL document CHEMBL1811774, “Chromone, a privileged scaffold for the development of monoamine oxidase inhibitors” (J Med Chem, 2011).

A value given as a limit tells only on which side of the number the result lay.

The target of series [1] is T1, Amine oxidase [flavin-containing] A (Homo sapiens, UniProt P21397).
T1 sequence (P21397 whole entry): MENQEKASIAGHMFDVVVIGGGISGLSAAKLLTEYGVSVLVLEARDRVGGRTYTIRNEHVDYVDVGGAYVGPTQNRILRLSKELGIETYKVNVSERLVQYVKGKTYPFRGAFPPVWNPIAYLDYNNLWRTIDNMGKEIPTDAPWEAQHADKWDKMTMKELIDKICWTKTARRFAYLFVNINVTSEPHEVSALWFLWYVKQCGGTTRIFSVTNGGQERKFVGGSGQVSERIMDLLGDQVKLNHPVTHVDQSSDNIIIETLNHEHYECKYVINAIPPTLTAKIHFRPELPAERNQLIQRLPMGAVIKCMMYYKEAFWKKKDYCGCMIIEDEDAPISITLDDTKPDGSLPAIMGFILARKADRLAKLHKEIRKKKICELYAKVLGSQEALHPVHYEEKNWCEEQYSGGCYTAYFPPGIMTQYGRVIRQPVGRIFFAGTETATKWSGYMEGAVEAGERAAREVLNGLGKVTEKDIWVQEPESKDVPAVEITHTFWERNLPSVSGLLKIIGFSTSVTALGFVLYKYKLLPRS
Nature of the series: Inhibition of human MAO-A assessed as inhibition of p-tyramine oxidation to p-hydroxyphenyl-acetaldehyde at 100 uM after 15 mins by fluorimetric method. As to conditions: 0.25 h; call rule not given here.

The target of series [2] is T2, Amine oxidase [flavin-containing] B (Homo sapiens, UniProt P27338).
T2 sequence (P27338 whole entry): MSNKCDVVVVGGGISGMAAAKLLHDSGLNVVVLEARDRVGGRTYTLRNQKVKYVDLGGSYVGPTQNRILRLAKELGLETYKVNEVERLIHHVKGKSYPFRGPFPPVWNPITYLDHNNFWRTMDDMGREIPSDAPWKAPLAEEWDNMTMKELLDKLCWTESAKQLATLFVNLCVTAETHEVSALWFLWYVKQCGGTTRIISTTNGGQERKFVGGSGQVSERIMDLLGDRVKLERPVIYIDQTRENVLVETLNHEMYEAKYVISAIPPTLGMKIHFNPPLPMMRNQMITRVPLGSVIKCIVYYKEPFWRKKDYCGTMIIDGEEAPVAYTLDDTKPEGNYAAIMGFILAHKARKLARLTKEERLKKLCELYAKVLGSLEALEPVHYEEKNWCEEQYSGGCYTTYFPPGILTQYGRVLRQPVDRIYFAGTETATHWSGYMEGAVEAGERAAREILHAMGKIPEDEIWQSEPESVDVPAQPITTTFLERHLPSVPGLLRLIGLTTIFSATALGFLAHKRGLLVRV
Briefly: Inhibition of human MAO-B assessed as inhibition of p-tyramine oxidation to p-hydroxyphenyl-acetaldehyde at 1 mM after 15 mins by fluorimetric method. The note with it: 0.25 h, 1000 µM. An outline of the steps: (§1)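 Microsomal recombinant hMAO-A or hMAO-B from baculovirus-infected BTI-TN5B1-4 insect cells. Enzyme was set to oxidize 165 pmol p-tyramine/min (MAO-A 1.1 μg, MAO-B 7.5 μg protein). It was preincubated with compound 15 min at 37 C in 0.05 M sodium phosphate, pH 7.4. Reaction started with final 200 μM Amplex Red, 1 U/mL HRP and 1 mM p-tyramine. H2O2-derived resorufin fluorescence (ex 545/em 590) read over 15 min at 37 C, background-subtracted, against vehicle controls. Highest concentration 100 μM or 1 mM; mean ± SEM, n = 5.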

In series [3] the target is T2, Amine oxidase [flavin-containing] B. Briefly: Inhibition of human MAO-B assessed as inhibition of p-tyramine oxidation to p-hydroxyphenyl-acetaldehyde at 100 uM after 15 mins by fluorimetric method. The note with it: 0.25 h. An outline of the steps:
as §1

The target is the same in series [4]. Nature of the series: Inhibition of human MAO-B assessed as inhibition of p-tyramine oxidation to p-hydroxyphenyl-acetaldehyde after 15 mins by fluorimetric method.
Series [5] is filed under the species Homo sapiens. Briefly: Selectivity index, ratio of IC50 for human MAO-A to IC50 for human MAO-B.
Series [6] concerns the target T1, Amine oxidase [flavin-containing] A. Nature of the series: Inhibition of human MAO-A assessed as inhibition of p-tyramine oxidation to p-hydroxyphenyl-acetaldehyde after 15 mins by fluorimetric method. The procedure, abridged: as §1
In series [7] the target is T2, Amine oxidase [flavin-containing] B. Nature of the series: Irreversible inhibition of human MAOB expressed assessed as inhibition of p-tyramine oxidation to p-hydroxyphenyl-acetaldehyde at 100 uM measured after repeated washing by centrifugation-ultrafiltration method. The procedure, abridged: (§2)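 Recombinant hMAO-B preincubated with a single compound concentration for 15 min at 37 C in 0.05 M sodium phosphate, pH 7.4. One aliquot kept at 4 C, unwashed. The rest was ultrafiltered through a 30 kDa membrane (9000g, 20 min, 4 C), resuspended and spun twice more.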

The target is the same in series [8]. Nature of the series: Reversible inhibition of human MAOB expressed assessed as inhibition of p-tyramine oxidation to p-hydroxyphenyl-acetaldehyde at 100 uM measured before repeated washing by centrifugation-ultrafiltration method. An outline of the steps: as §2

Consider `O=C(NC1CCCCC1)c1cc(=O)c2ccccc2o1`, for which the “inhibition (INH)” value in series [1] and in series [2] was “Not Active” in each case.
As to `O=C(Nc1ccccc1)c1cc(=O)c2ccccc2o1`, the “inhibition (INH)” value in series [1] and in series [3] was “Not Active” in each case.
As a reminder, the IC50 is the concentration that inhibits the measured activity by half. For `CCCNC(=O)c1coc2ccccc2c1=O`, the half-maximal inhibitory concentration (IC50) in series [4] was 37.7 µM. In addition, the Ratio IC50 in series [5] is above 2.7. In series [1], the “inhibition (INH)” value was “Not Active”.
Consider `O=C(Nc1ccc(O)c(O)c1)c1cc(=O)c2ccccc2o1`, for which the IC50 in series [6] worked out at 0.19 µM; in series [4], 2.66 µM. Besides, in series [5], the Ratio IC50 is 0.071.
Broadly, the inhibition is the change of the read-out against control, counted positive when it falls. Turning to `O=C(Nc1ccc(O)cc1)c1coc2ccccc2c1=O`, the results for the IC50 in series [6] and in series [4] were 4.76 µM and 0.064 µM, respectively. For the same molecule, the Ratio IC50 in series [5] amounted to 74. Further, the inhibition at 100 µM is 23.5% in series [7] and 60.3% in series [8].
Consider `O=C(Nc1ccc(OC(F)(F)F)cc1)c1coc2ccccc2c1=O`, for which the IC50 in series [4] is 1.08 µM. In addition, the Ratio IC50 in series [5] is above 93. Also, the “inhibition (INH)” value in series [1] was “Not Active”.
On to `O=C(NC1CCCCC1)c1coc2ccccc2c1=O`, for which the IC50 in series [4] came out at 0.93 µM. Also, the Ratio IC50 in series [5] is above 107. Moreover, in series [1], the “inhibition (INH)” value is reported as “Not Active”.
On the same counts, the results for `O=C(Nc1ccc(C(F)(F)F)cc1)c1coc2ccccc2c1=O` are 0.11 µM, above 909 and “Not Active”.
As to `O=C(Nc1ccc(O)cc1)c1cc(=O)c2ccccc2o1`, the half-inhibitory concentration (IC50) in series [6] came to 65.2 µM; in series [4], 41.9 µM. The Ratio IC50 in series [5] turned out to be 1.6.
Consider `CCCNC(=O)c1cc(=O)c2ccccc2o1`, for which the “inhibition (INH)” value in series [1] and in series [2] was “Not Active” each time.
For the molecule `O=C(Nc1ccc(C(F)(F)F)cc1)c1cc(=O)c2ccccc2o1`, the “inhibition (INH)” value in series [1] and in series [3] was “Not Active” each time.
As for `O=C(Nc1ccc([N+](=O)[O-])cc1)c1cc(=O)c2ccccc2o1`, the “inhibition (INH)” value in series [1] and in series [3] was “Not Active” each time.
`COc1ccc(NC(=O)c2coc3ccccc3c2=O)cc1OC`: the IC50 in series [4] is 2.33 µM. Also, the Ratio IC50 in series [5] is above 43. In addition, the “inhibition (INH)” value in series [1] was “Not Active”.
As to `COc1ccc(NC(=O)c2coc3ccccc3c2=O)cc1O`, the IC50 came out at 8.34 µM in series [6] and 0.076 µM in series [4]. For the same molecule, in series [5], the Ratio IC50 came to 110.
On to `O=C(Nc1ccc(OC(F)(F)F)cc1)c1cc(=O)c2ccccc2o1`, for which the “inhibition (INH)” value in series [1] and in series [3] was “Not Active” throughout.
For the molecule `O=C(Nc1ccc([N+](=O)[O-])cc1)c1coc2ccccc2c1=O`, the IC50 in series [6] turned out to be 11.1 µM; in series [4], 11.8 µM. Also, in series [5], the Ratio IC50 turned out to be 0.94.
Consider `COc1ccc(NC(=O)c2cc(=O)c3ccccc3o2)cc1O`, for which the “inhibition (INH)” value in series [1] and in series [3] was “Not Active” throughout.
Take `COc1ccc(NC(=O)c2cc(=O)c3ccccc3o2)cc1OC`: the “inhibition (INH)” value in series [1] and in series [3] was “Not Active” in each case.
As to `O=C(Nc1ccc(O)c(O)c1)c1coc2ccccc2c1=O`, the IC50 in series [6] came to 0.43 µM; in series [4], 0.16 µM. Also, in series [5], the Ratio IC50 came to 2.7.
Turning to `O=C(Nc1ccc(Cl)cc1)c1cc(=O)c2ccccc2o1`, the “inhibition (INH)” value in series [1] and in series [3] was “Not Active” in each case.
